In ChEMBL document CHEMBL4477278, “Synthesis and evaluation of 8-hydroxyquinolin derivatives substituted with (benzo[d][1,2]selenazol-3(2H)-one) as effective inhibitor of metal-induced Aβ aggregation and antioxidant” (Bioorg Med Chem, 2016):

Columns and labels:
[1] = Antioxidant activity assessed as Cum-OOH scavenging at 10 uM measured after 300 mins in presence of GSH and NADPH; assay type: functional
Summary of the method: (§1)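 Kinetic peroxide removal in 100 mM phosphate buffer pH 7.5 at 25 °C with 1 mM EDTA, 0.25 mM GSH, 0.50 mM NADPH, 1.3 U/mL glutathione reductase, 0.20 mM peroxide and 10 µM catalyst. NADPH consumption followed over time. Means of three independent experiments.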

[2] = Antioxidant activity assessed as glutathione peroxidase-like activity in phosphate buffer measured as initial rate for the reduction of […] by GSH at 80 uM in presence of NADPH by coupled reductase assay; assay type: functional
Summary of the method: (§2)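 Coupled reductase assay in 100 mM potassium phosphate pH 7.5 at 25 °C: 2 mM GSH, 1 mM EDTA, 1.3 U/mL glutathione reductase, 0.4 mM NADPH, 80 µM selenium compound. Reaction started with 1.6 mM peroxide. Initial rate is taken from NADPH oxidation at 340 nm over the first 5–10% of reaction (ε 6.22 mM⁻¹cm⁻¹). Triplicate, mean ± SD.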

[3] = Antioxidant activity assessed as t-BuOOH scavenging at 10 uM measured after 300 mins in presence of GSH and NADPH; assay type: functional; summary of the method: as §1
[4] = Antioxidant activity assessed as H2O2 scavenging at 10 uM measured after 200 to 220 mins in presence of GSH and NADPH; assay type: functional; summary of the method: as §1
[5] = Antioxidant activity assessed as glutathione peroxidase-like activity in phosphate buffer measured as initial rate for the reduction of cumene hydroperoxide by GSH at 80 uM in presence of NADPH by coupled reductase assay; assay type: functional; summary of the method: as §2
[6] = Permeability of the compound at 100 ug/ml measured after 10 hrs by PAMPA-BBB assay; assay type: ADME; conditions: read-out: Peff
Summary of the method: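 PAMPA-BBB: filter coated with porcine brain lipid in dodecane (20 mg/mL). Compound is dissolved in DMSO (5 mg/mL) and diluted 50-fold in PBS/EtOH 7:3 to 100 µg/mL in donor wells, with PBS/EtOH acceptor. Plates stand 10 h at 25 °C, then acceptor concentration is read by UV at five wavelengths, four wells, at least three runs. Pe is calculated by formula; assay validated with 13 reference drugs.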

[7] = Antioxidant activity assessed as AAPH radical scavenging activity preincubated for 10 mins followed by AAPH challenge measured as trolox equivalents measured at every min for 120 mins by ORAC-FL assay; assay type: functional
Summary of the method: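 ORAC-FL: compound diluted in 75 mM phosphate buffer pH 7.4, premixed with fluorescein (70 nM final) for 10 min at 37 °C, then AAPH added. Fluorescence (ex 485, em 520 nm) read each minute for 120 min. Net AUC versus blank is converted to Trolox equivalents using a Trolox standard curve (10–100 µM). Triplicates, at least three independent runs.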

[8] = Antioxidant activity assessed as glutathione peroxidase-like activity in phosphate buffer measured as initial rate for the reduction of tert-butyl hydroperoxide by GSH at 80 uM in presence of NADPH by coupled reductase assay; assay type: functional; summary of the method: as §2
[9] = Inhibition of Cu2+ induced aggregation of recombinant human amyloid beta (1 to 42) at 50 uM after 24 hrs by thioflavin-T based fluorescence assay
Summary of the method: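 Aβ1–42 (stock in 1% ammonium hydroxide), 25 µM final, with or without CuSO4 (25 µM) and compound (50 µM) in HEPES pH 6.6 with NaCl, incubated 24 h at 37 °C. Samples then diluted tenfold into 50 mM glycine-NaOH pH 8.0 containing 5 µM thioflavin T for fluorescence read-out.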

[10] = Metal chelating activity of the compound assessed as Cu2+ complex formation by measuring maximum absorption wave length at 50 uM measured after 30 mins by UV-Vis spectrometry (reference value: 301 nm); assay type: functional
Summary of the method: (§3)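 Compound (50 µM final) with or without metal salt (CuSO4, FeSO4, FeCl3 or ZnCl2, 50 µM final) in 20 mM HEPES, 150 mM NaCl, pH 7.4. After 30 min, UV-vis absorption spectra are recorded at room temperature.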

[11] = Metal chelating activity of the compound assessed as Fe3+ complex formation by measuring maximum absorption wave length at 50 uM measured after 30 mins by UV-Vis spectrometry (reference value: 301 nm); assay type: functional; summary of the method: as §3
[12] = Metal chelating activity of the compound assessed as Zn2+ complex formation by measuring maximum absorption wave length at 50 uM measured after 30 mins by UV-Vis spectrometry (reference value: 301 nm); assay type: functional; summary of the method: as §3
[13] = Metal chelating activity of the compound assessed as Fe2+ complex formation by measuring maximum absorption wave length at 50 uM measured after 30 mins by UV-Vis spectrometry (reference value: 301 nm); assay type: functional; summary of the method: as §3

Row | Structure (SMILES) | Activity [1] | Activity [2] | Activity [3] | Activity [4] | Activity [5] | Papp at 10 h, 100 ug/ml [6] | Activity (umolequiv/umol) [7] | Activity [8] | inhibition [9] | Activity [10] | Activity [11] | Activity [12] | Activity [13]
1 | O=c1c2cccc(F)c2[se]n1-c1ccc2cccc(O)c2n1 | 66% | 152 µM/min | 31% | 62% | 24.1 µM/min | 11.1 ×10⁻⁶ cm/s | 3.6 | 55.5 µM/min | – | – | – | – | –
2 | O=c1c2ccccc2[se]n1-c1ccccc1 | – | 113 µM/min | – | – | 22.6 µM/min | – | – | 47.6 µM/min | – | – | – | – | –
3 | Oc1c(I)cc(Cl)c2cccnc12 | – | – | – | – | – | – | 0.5 | – | 87% | – | – | – | –
4 | O=c1c2c(F)cccc2[se]n1-c1ccc2cccc(O)c2n1 | 74% | 102 µM/min | 46% | 71% | 31.4 µM/min | 7.4 ×10⁻⁶ cm/s | 2.3 | 47.9 µM/min | 82% | – | – | – | –
5 | O=c1c2cc(F)ccc2[se]n1-c1ccc2cccc(O)c2n1 | – | 64.3 µM/min | – | – | 15.9 µM/min | – | – | 20.4 µM/min | – | – | – | – | –
6 | O=c1c2ccc(Cl)cc2[se]n1-c1ccc2cccc(O)c2n1 | – | 45 µM/min | – | – | 23.3 µM/min | – | – | 7.1 µM/min | – | – | – | – | –
7 | O=c1c2cc(Cl)ccc2[se]n1-c1ccc2cccc(O)c2n1 | – | 45 µM/min | – | – | 23.9 µM/min | – | – | 6.9 µM/min | – | – | – | – | –
8 | O=c1c2cccc(C(F)(F)F)c2[se]n1-c1ccc2cccc(O)c2n1 | – | 132 µM/min | – | – | 30 µM/min | 13.3 ×10⁻⁶ cm/s | 0.3 | 31.7 µM/min | – | – | – | – | –
9 | O=c1c2c(Cl)cccc2[se]n1-c1ccc2cccc(O)c2n1 | 68% | 155 µM/min | 38% | 65% | 35.1 µM/min | 7.8 ×10⁻⁶ cm/s | 0.9 | 52.1 µM/min | – | – | – | – | –
10 | O=c1c2ccccc2[se]n1-c1ccc2cccc(O)c2n1 | – | 49.9 µM/min | – | – | 17.1 µM/min | – | – | 14 µM/min | – | – | – | – | –
11 | O=c1c2cc(O)ccc2[se]n1-c1ccc2cccc(O)c2n1 | 47% | 106 µM/min | 30% | 60% | 24.3 µM/min | 5.9 ×10⁻⁶ cm/s | 2.6 | 63.4 µM/min | 60% | 316 nm | 300 nm | 304 nm | 297 nm
12 | O=c1c2cc(C(F)(F)F)ccc2[se]n1-c1ccc2cccc(O)c2n1 | – | 69.9 µM/min | – | – | 5.6 µM/min | – | – | 8 µM/min | – | – | – | – | –
13 | O=c1c2ccc(F)cc2[se]n1-c1ccc2cccc(O)c2n1 | – | 77.3 µM/min | – | – | 11.1 µM/min | – | – | 6.4 µM/min | – | – | – | – | –
14 | O=c1c2c(C(F)(F)F)cccc2[se]n1-c1ccc2cccc(O)c2n1 | 77% | 161 µM/min | 67% | 68% | 31.7 µM/min | 10.1 ×10⁻⁶ cm/s | 0.2 | 62 µM/min | 79% | – | – | – | –
15 | O=c1c2ccc(C(F)(F)F)cc2[se]n1-c1ccc2cccc(O)c2n1 | – | 64.2 µM/min | – | – | 16.1 µM/min | – | – | 10.6 µM/min | – | – | – | – | –
